≈ marks a conversion by molar mass, not a printed value.

The subject of data set [1] is Nucleic Acid. In words: Changes in the DNA melting temperature of an AT-rich dodecamer (CGATTATTAAGC) (GCTTAATAATCG) upon binding of an equimolar amount of compound. The data set is classed as nucleic-acid assay. In outline:
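Melting monitored by UV absorbance at 260 nm in 10 mM HEPES pH 7.2, 0.1 mM EDTA, 50 mM NaCl. 12-bp AT-rich oligo at 5 μM mixed with compound at equimolar ratio. Temperature ramped 15 to 95 °C at 0.2 °C/min. Tm by derivative method, checked by hyperchromicity. ΔTm is Tm with compound minus Tm without. At least duplicate.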

Data set [2] concerns Enterococcus. In words: In vitro antimicrobial activity against Vancomycin resistant enterococcus strain BM4147. The class given is functional. In outline: (§1)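 Broth microdilution MIC per NCCLS M7-A4. Compounds dissolved fresh in DMSO as 10 mM stock, then diluted in BHI medium for VRE (BM4147, UCD3) or Mueller-Hinton medium for MRSA. Seven 1:2 serial dilutions gave test concentrations of 45.5 to 0.7 μM. MIC read by visual inspection of wells after 2 days.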

The test system of data set [3] is Enterococcus. In words: In vitro antimicrobial activity against Vancomycin resistant enterococcus strain UCD-3. The class given is functional. In outline: as §1
The test system of data set [4] is Staphylococcus aureus. As to the kind of experiment: In vitro antimicrobial activity against Methicillin resistant Staphylococcus aureus. The class given is functional. In outline: as §1
A short description of data set [5]: Toxicity assessed in human T-cells using a colorimetric cell proliferation assay. The data set is classed as cell-based. In outline: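 CCRF-CEM human leukemia T-cells in RPMI-1640 with 10% FBS and gentamicin 0.1 mg/mL, seeded at 4 × 10^4 cells/well. Compound added at start at 50, 25, 12.5 and 6.3 μM. WST-1 cleavage read by absorbance at 440 nm at 24, 48 and 72 h. Value reported as lowest % of no-compound control, typically 72 h at 50 μM. At least triplicate.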

As for `CC(C)CCn1cc(NC(=O)c2ccc(C(=O)Nc3cc(C(=O)NCCC(=N)N)n(CCC(C)C)c3)cc2)cc1C(=O)NCCC(=N)N`, the ΔTm in data set [1] worked out at 28. In addition, the MIC came to 0.7 µM (≈ 0.463 µg/mL) in data set [2], 0.7 µM (≈ 0.463 µg/mL) in data set [3] and 1.4 µM (≈ 0.925 µg/mL) in data set [4]. The compound further had an NCC in data set [5] of 4%.
Take `CCCn1cc(NC(=O)c2ccc(C(=O)Nc3cc(C(=O)NCCC(=N)N)n(CCC)c3)cc2)cc1C(=O)NCCC(=N)N`: in data set [1], the ΔTm is 29. Besides, the values for the minimal inhibitory concentration (MIC) in data set [2], in data set [3] and in data set [4] were 5.6 µM (≈ 3.39 µg/mL), 5.6 µM (≈ 3.39 µg/mL) and 11.1 µM (≈ 6.71 µg/mL), respectively. Besides, in data set [5], the NCC was determined as 61%.

The values are drawn from ChEMBL document CHEMBL1135717, “Minor groove DNA binders as antimicrobial agents. 1. Pyrrole tetraamides are potent antibacterials against vancomycin resistant Enterococci [corrected] and methicillin resistant Staphylococcus aureus” (J Med Chem, 2002).
